E coli WT exp = growth inhibitors of E. coli BW25113 wild type | OD600 absorbance | growth inhibition, % at 100 µM | hit rate 0.15% among 98,000 | AID 710;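 active means growth inhibition above about 50% at one test dose, limit read from the data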;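 further: growth measured after 20 h incubation at 37 °C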
PostGolgi yeast = growth inhibition of a yeast mutant, post-Golgi transport screen | post-Golgi transport phenotypic cell assay | hit rate 0.9% among 98,000 | AID 739 | inhibition, % at 10 µM;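 further: yeast cells grown in 1536-well plates; yeast grown about 18 h at 30C before absorbance read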
Ecoli tolC = blocks growth of E. coli BW25113 tolC mutant; OD615; AID 573; hit rate 2.2% among 65,000; growth inhibition, % at 10 µM (by protocol);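 active means growth inhibition at or above a cutoff equal to the mean over every tested compound plus 3 SD, cut at about 60% in these data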;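 further: growth measured after 20 h incubation at 37 °C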
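Test system: E. coli BW25113 ΔtolC::kan bacteria; incubation: 37 °C, 20 h exposure; medium: LB broth supplemented with 50 µg/mL kanamycin; read-out basis: percent growth inhibition; signal: A615 absorbance measurement; compound: 10 µM final, single dose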
PLAP activator = activators of human placental alkaline phosphatase | P05187 | purified PLAP enzyme, luminescent substrate read-out; hits give high values | activation fold at 20 µM | hit rate 1.2% among 96,000 | AID 696; in the data active means activation fold above about 2
Target sequence (P05187 whole entry, looked up): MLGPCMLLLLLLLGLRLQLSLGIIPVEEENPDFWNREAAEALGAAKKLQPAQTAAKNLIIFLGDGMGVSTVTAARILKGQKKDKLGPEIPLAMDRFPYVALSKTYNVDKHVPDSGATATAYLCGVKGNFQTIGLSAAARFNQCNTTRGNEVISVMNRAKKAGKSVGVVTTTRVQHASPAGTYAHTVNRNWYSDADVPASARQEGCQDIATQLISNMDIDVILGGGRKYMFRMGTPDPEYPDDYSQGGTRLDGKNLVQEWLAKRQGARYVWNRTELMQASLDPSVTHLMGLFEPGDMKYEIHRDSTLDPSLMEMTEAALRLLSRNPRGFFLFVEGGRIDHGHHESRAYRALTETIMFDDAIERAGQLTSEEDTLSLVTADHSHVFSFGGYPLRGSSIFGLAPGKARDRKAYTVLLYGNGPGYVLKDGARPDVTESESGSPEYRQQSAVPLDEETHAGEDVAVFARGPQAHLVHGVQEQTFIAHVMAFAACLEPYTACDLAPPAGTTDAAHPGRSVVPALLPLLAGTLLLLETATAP
PostGolgi ctrl = yeast control strain growth, post-Golgi counter-screen | efflux-deficient yeast background strain, growth absorbance A615, 16 h | inhibition, % at 10 µM | hit rate 5% among 98,000 | AID 738
HePTP inhibitor = inhibitors of human HePTP phosphatase | P35236 | recombinant HePTP phosphatase activity, OD absorbance | inhibition, % at 20 µM | hit rate 0.64% among 110,000 | AID 521; in the data active means inhibition above about 50%;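 further: plate controls were vehicle for no effect and reference inhibitor for full effect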
* marks the source's active call; other numbers are inactive results; . = not tested or not shown. Sampled rows, rich in hits. Any-hit rate of the full collection: about 5.4%. Unless noted, no stated cut-off is given here; in the data, active means inhibition above about 30%; inactive means the rest.

SMILES | E coli WT exp | PostGolgi yeast | Ecoli tolC | PLAP activator | PostGolgi ctrl | HePTP inhibitor
CCN(CC)C(=O)CN(C)S(=O)(=O)c1cccc2nsnc12 | -8 | -8 | -16 | 1.1 | 3 | 5
CCC(=O)Nc1cc(-c2nc3ncccc3o2)ccc1C | . | . | . | . | . | 5
O=C(CC1(C(F)(F)F)NCCN1)c1cccc([N+](=O)[O-])c1 | . | . | . | . | . | -9
N#Cc1c(NC(NC(=O)c2ccco2)C(=O)c2ccccc2)sc2c1CCCC2 (stereo not drawn) | -3 | 41* | 65* | 0.9 | 81* | 13
Cc1ccc(Cc2cnc(NC(=O)c3cccs3)s2)cc1 | -2 | 10 | . | 1.1 | 41* | .
CC(C)C(c1nnnn1C1CCCCC1)N1CCN(c2ncccn2)CC1 (stereo not drawn) | 8 | 51* | 0 | 1.4 | 83* | 0
CN(C)S(=O)(=O)c1cccn1-c1ncc(C(F)(F)F)cc1Cl | 1 | -3 | . | 0.9 | -1 | .
O=C(CSCC(=O)OCn1nnc2ccccc2c1=O)Nc1ccc(Cl)cc1 | 3 | 0 | -7 | 0.9 | 32* | .
Cc1ccc(Cl)cc1N1CCN(S(=O)(=O)c2ccc3c(c2)oc(=O)n3C)CC1 | -1 | -3 | 18 | 1.4 | 37* | 10
c1ccc(Nc2nc3ccccc3[nH]2)nc1 | 37 | 6 | 38 | 2.2* | 19 | 9
Cc1nnc(NC(=O)c2cc(-c3cccs3)nc3ccccc23)s1 | . | . | . | . | . | 102*
COc1ccc(NC(=S)NC(NC(=O)c2ccc(Cl)cc2Cl)C(Cl)(Cl)Cl)c([N+](=O)[O-])c1 (stereo not drawn) | -11 | 69* | . | 1 | 22 | .
CCOC(=O)C(Sc1n[nH]c(N)n1)c1ccccc1 (stereo not drawn) | 5 | -1 | . | 1.3 | 0 | .
CCOC(=O)c1c(N)sc(C)c1-c1ccc(C(C)(C)C)cc1 | . | . | . | . | . | -7
CCN(CC)C(=O)CCc1nc2sc3c(c2c(=O)[nH]1)CCCC3 | -10 | 0 | . | 1.2 | 3 | .
Clc1cccc(Cl)c1Cn1cnc2c(N3CCCCCC3)ncnc21 | -8 | 1 | 42 | 1 | 34* | 13
COc1ccc(S(=O)(=O)Nc2ccc(S(=O)(=O)Nc3nc(C)cc(C)n3)cc2)cc1OC | -13 | 5 | -6 | 0.9 | 32* | 0
O=C(COc1ccc(Cl)cc1)N1CCCCC1 | 5 | 1 | . | 0.8 | 13 | .
COc1ccc(C(=O)CC2OC(=O)c3c2ccc(OC)c3OC)cc1 (stereo not drawn) | 11 | -2 | . | 1.3 | 5 | .
Cc1ccc(OCCN2CCN(c3ncnc4sc(C)c(C)c34)CC2)cc1 | 2 | 0 | . | 2.2* | 20 | .
Cn1c(C(=O)N2CCCC2)cc2c(=O)n(C)c3ccccc3c21 | 4 | 7 | 11 | 0.9 | -4 | 1
COCCN(Cc1cc2cc(C)cc(C)c2nc1Cl)C(=O)Nc1ccccc1 | -12 | -2 | . | 1.4 | 35* | .
Cc1cc(C)n2c(SC/C(O)=C(\C#N)c3nc4ccccc4[nH]3)nnc2n1 | -4 | 0 | -13 | 2* | 8 | 20
COc1cccc(NC(=O)CN(c2ccc(Oc3ccccc3)cc2)S(C)(=O)=O)c1 | . | . | . | . | . | -6
Cc1cc(C)c(C#N)c(SCS(=O)Cc2ccc(Cl)cc2)n1 (stereo not drawn) | -15 | 9 | 49 | 1 | 38* | 2
SMILES | E coli WT exp | PostGolgi yeast | Ecoli tolC | PLAP activator | PostGolgi ctrl | HePTP inhibitor
CCCNC(=O)CCC(=O)Nc1ncc(-c2ccc(C)cc2)n1C | 6 | -9 | 38 | 2.2* | 9 | -4
Cc1ccc(/C=C2\C=C(c3ccc(Cl)cc3)OC2=O)o1 | . | . | . | . | . | 82*
CCc1ccc2c(COC(=O)c3n[nH]c4ccccc34)cc(=O)oc2c1 | -2 | -4 | 21 | 1.6 | 37* | 9
COc1ccc(N/C(N)=N/c2nc(CSc3ccc(Cl)cc3)cc(=O)[nH]2)cc1 | -3 | 0 | . | 2* | 0 | .
CC1(C)CC(=O)c2cc3c(N)c(C(=O)NCc4ccccc4)sc3nc2C1 | -8 | -15 | . | 0.9 | 6 | .
CCOC(=O)C1=C(CSc2n[nH]c(N)n2)NC(=O)NC1C (stereo not drawn) | -3 | 18 | -12 | 2.4* | 24 | -4
C=CCN1C(=O)CSC1=Nc1cccc(O)c1 | 5 | -4 | -1 | 1 | -4 | -4
C=CCSc1n[nH]c(-c2ccc(OCCCC)cc2)n1 | 0 | 1 | 86* | 0.8 | 29 | 5
Cc1ccc(-c2nc(CN(C)C)cc(CN(C)C)c2O)cc1 | 0 | 2 | -13 | 1.2 | 1 | -1
COc1ccc(CNc2nc(-c3cccnc3)nn2C(=O)c2ccco2)cc1 | -3 | -12 | 27 | 1.1 | -3 | -3
COc1ccccc1C(=O)NCC(=O)Nc1ccccc1 | 1 | -7 | -10 | 0.9 | 3 | 9
Cc1ccc(N(CC(=O)N=Nc2c(O)[nH]c3ccccc23)S(=O)(=O)c2ccccc2)cc1 | . | . | . | . | . | 1
CCC1C(=O)N=C(SCC(=O)Nc2nc(-c3ccccc3)cs2)NC1=O (stereo not drawn) | . | . | . | . | . | 5
O=C1c2cccc3c([N+](=O)[O-])ccc(c23)C(=O)N1c1ccc(Cl)cn1 | 16 | 68* | . | 0.7 | 19 | .
CCOC(=O)Oc1ccc2c(=O)c(Oc3cccc(C)c3)coc2c1 | 8 | 0 | . | 1 | 4 | .
CCOc1ccc(CN(C(=O)c2oc3cc(C)ccc3c2C)C2CCS(=O)(=O)C2)cc1 (stereo not drawn) | -6 | 4 | . | 1.5 | 35* | .
Cc1cc(NS(=O)(=O)c2ccc(NC(=O)COc3ccccc3C(C)C)cc2)no1 | -2 | 3 | 62* | 1.5 | -4 | 13
COCCCNCC(=O)Nc1ccc(OC(F)(F)F)cc1 | -12 | 9 | -16 | . | 42* | 2
Brc1ccccc1-c1nnc2sc(Cc3ccccc3)nn12 | -1 | 9 | 45 | 1.2 | 25 | 2
COc1ccc(OC)c(-c2cc(C(=O)N3CCN(c4ccccc4)CC3)no2)c1 | -19 | -8 | 10 | 1.5 | 33* | 9
CC(=O)c1ccc(-n2c(-c3cc(-c4ccco4)[nH]n3)n[nH]c2=S)cc1 | 3 | 0 | . | 2.6* | 2 | .
Cc1ccc(C)n1-c1ccc(Cl)c(C(=O)O)c1 | . | . | . | . | . | 104*
CCN(C(=O)c1ccc(NC(C)=O)cc1)c1ccccc1C | 3 | 11 | . | 1.2 | 2 | -10
CCOC(=O)CSc1nnc(CNc2ccccc2Cl)n1-c1ccccc1 | 2 | 6 | 19 | 1.2 | 11 | 2
O=C(O)c1ccccc1OCCOc1ccccc1C(=O)O | 8 | -8 | -13 | 0.8 | 44* | 4
SMILES | E coli WT exp | PostGolgi yeast | Ecoli tolC | PLAP activator | PostGolgi ctrl | HePTP inhibitor
COc1cccc(N(C(=O)c2ccco2)C(C(=O)NC2CCCC2)c2cccnc2)c1 (stereo not drawn) | 0 | 4 | -17 | 1.7 | 9 | 12
O=C(CN1C(=O)c2ccccc2C1=O)N1CCN(C(=O)c2ccccc2)CC1 | . | . | . | . | . | -15
O=C(c1ccccc1)C(CCC(CN1CCOCC1)C(=O)c1ccccc1)CN1CCOCC1 (stereo not drawn) | 8 | -1 | 13 | 1.3 | 41* | 4
COC(=O)C1=C(CSCc2ccccc2)NC(=O)NC1c1cc(C)ccc1C (stereo not drawn) | -4 | -24 | . | 0.8 | 8 | .
CC(C)C(C(=O)O)N1C(=O)/C(=C/c2ccc3c(c2)OCO3)SC1=S (stereo not drawn) | . | . | . | . | . | -3
Cc1oc(-c2cccc(Cl)c2)nc1CN1CCCC(C(=O)NCCCN2CCOCC2)C1 (stereo not drawn) | 7 | -2 | 0 | 1.2 | 4 | -6
C/C(CC1(O)C(=O)N(Cc2ccccc2)c2ccccc21)=N\O (stereo not drawn) | 1 | 2 | 2 | 1 | -5 | 4
